# In ChEMBL document CHEMBL3600357 (J Med Chem, 2015):
# Calls of active or inactive are those of the source. No cut-off for these calls is given here.
# Tests used:
# Rattus norvegicus [1] = species: Rattus norvegicus; experiment: Toxicity in rat testes assessed as effect on proliferative cells; assay type: organism-based, Testis; conditions: in vivo
# [2] = AUC (0 to 24 hrs) in human SJSA1 cells xenografted rat assessed as mouse survival at 5 mg/kg, po qd; assay type: ADME, organism-based, SJSA-1; design: time < 24 hr, dose 5 mg/kg, route oral; conditions: in vivo
# Procedure, shortened: (§1)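 Rats bearing MDM2-amplified human SJSA-1 tumors, dosed orally either daily or 3qw (Monday, Wednesday, Friday). Plasma exposure reported as AUC0-24, plus AUC0-48 for the 3qw schedule.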
# [3] = AUC (0 to 24 hrs) in human SJSA1 cells xenografted rat assessed as mouse survival at 30 mg/kg, po qd; assay type: ADME, organism-based, SJSA-1; design: time < 24 hr, dose 30 mg/kg, route oral; conditions: in vivo; procedure, shortened: as §1
# [4] = molecular target: T1, Apoptosis regulator Bcl-2 (Homo sapiens, UniProt P10415); experiment: Inhibition of Bcl2 (unknown origin) assessed as inhibition of Bcl2-Bad interaction by TR-FRET assay
# Mus musculus = experiment: AUC in OF1 mouse at 3 mg/kg, po; assay type: ADME, organism-based; conditions: in vivo
# Rattus norvegicus [5] = experiment: Terminal half life in Sprague-Dawley rat at 1 mg/kg, iv; assay type: ADME, organism-based; conditions: in vivo
# Procedure, shortened: (§2)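 Sprague-Dawley rats. IV dose given as a solution in NMP:PEG200 (10:90); 3 mg/kg PO given as a suspension in CMC:water:Tween (0.5:99:0.5). AUC and Cmax dose-normalized to 1 mg/kg. Mean ± SD from four rats.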
# [6] = Protein binding in OF1 mouse plasma by equilibrium dialysis method; assay type: ADME, cell-free; conditions: read-out: PPB
# Rattus norvegicus [7] = experiment: Toxicity in human SJSA1 cells xenografted rat assessed as mouse survival at 70 mg/kg, po dosed 3 times per week; assay type: organism-based, SJSA-1; conditions: in vivo
# Procedure, shortened: (§3)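 Tolerability was monitored in SJSA-1 tumour-bearing rats during the daily and 3qw (Monday, Wednesday, Friday) treatment schedules. Histopathology was done on all 3qw doses and on the 30 mg/kg daily group.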
# Rattus norvegicus [8] = experiment: Toxicity in human SJSA1 cells xenografted rat assessed as change in body weight at 10 mg/kg, po qd (reference value: 1.9 to 6.8%); assay type: organism-based, SJSA-1; conditions: in vivo
# Rattus norvegicus [9] = experiment: Toxicity in human SJSA1 cells xenografted dosed rat assessed as induction of histopathological changes at 30 mg/kg, po qd; assay type: organism-based, SJSA-1; conditions: in vivo
# Procedure, shortened: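 Daily treatment of SJSA-1 tumour-bearing rats; histopathology was performed on the 30 mg/kg daily dose group to look for compound-related findings.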
# Rattus norvegicus [10] = experiment: In-vivo inhibition of MDM2/p53 interaction in human SJSA1 cells xenografted rat assessed as increase in PUMA mRNA level at 30 mg/kg, po measured within 72 hrs post dose by qRT-PCR method; assay type: functional, organism-based; conditions: SJSA-1
# Procedure, shortened: (§4)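 SJSA-1 (MDM2-amplified) tumour-bearing rats were dosed at 30 mg/kg. Tumour samples were collected over time, and p21, MDM2 and PUMA mRNA were measured as p53 pharmacodynamic markers, alongside compound levels.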
# [11] = molecular target: E3 ubiquitin-protein ligase Mdm2 (Canis lupus familiaris, UniProt P56950); experiment: Inhibition of dog MDM2 by TR-FRET assay
# Rattus norvegicus [12] = experiment: Toxicity in human SJSA1 cells xenografted rat assessed as change in body weight at 70 mg/kg, po dosed three times per week (reference value: 1.9 to 6.8%); assay type: organism-based, SJSA-1; conditions: in vivo
# Rattus norvegicus [13] = experiment: Toxicity in human SJSA1 cells xenografted rat assessed as change in body weight at 5 mg/kg, po qd (reference value: 1.9 to 6.8%); assay type: organism-based, SJSA-1; conditions: in vivo
# [14] = Intrinsic clearance in monkey liver microsomes; assay type: ADME, Macaca mulatta; conditions: rhesus monkey, read-out: CLH
# [15] = Inhibition of cell proliferation of human Saos2 cells deficient with p53 gene; conditions: SAOS-2
# [16] = Tmax in cynomolgus monkey at 0.3 mg/kg, po; assay type: ADME, organism-based, Macaca fascicularis; conditions: in vivo
# [17] = molecular target: Induced myeloid leukemia cell differentiation protein Mcl-1 (Homo sapiens, UniProt Q07820); experiment: Inhibition of Mcl1 (unknown origin) assessed as inhibition of Mcl1-Bak interaction by TR-FRET assay
# Rattus norvegicus [18] = experiment: Toxicity in human SJSA1 cells xenografted rat assessed as change in body weight at 30 mg/kg, po dosed three times per week (reference value: 1.9 to 6.8%); assay type: organism-based, SJSA-1; conditions: in vivo
# [19] = AUC (0 to 48 hrs) in human SJSA1 cells xenografted rat assessed as mouse survival at 30 mg/kg, po dosed 3 times per week; assay type: ADME, organism-based, SJSA-1; design: time < 48 hr, dose 30 mg/kg, route oral; conditions: in vivo; procedure, shortened: as §1
# Rattus norvegicus [20] = experiment: Toxicity in human SJSA1 cells xenografted rat assessed as mouse survival at 30 mg/kg, po dosed 3 times per week; assay type: organism-based, SJSA-1; conditions: in vivo; procedure, shortened: as §3
# Rattus norvegicus [21] = experiment: Toxicity in human SJSA1 cells xenografted rat assessed as mouse survival at 20 mg/kg, po qd; assay type: organism-based, SJSA-1; conditions: in vivo; procedure, shortened: as §3
# [22] = Volume of distribution at steady state in beagle dog at 0.1 mg/kg, iv; assay type: ADME, organism-based, Canis lupus familiaris; conditions: in vivo, read-out: Vdss
# [23] = Terminal half life in cynomolgus monkey at 0.1 mg/kg, iv; assay type: ADME, organism-based, Macaca fascicularis; conditions: in vivo, read-out: beta t1/2 (converted)
# [24] = molecular target: E3 ubiquitin-protein ligase Mdm2 (Mus musculus, UniProt P23804); experiment: Inhibition of mouse MDM2 by TR-FRET assay
# SJSA-1 = experiment: Antitumor activity against human SJSA1 cells xenografted in rat assessed as reduction tumor growth dosed orally three times per week; assay type: functional, organism-based
# Procedure, shortened: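 SJSA-1 tumour-bearing rats were treated either daily or 3qw (Monday, Wednesday and Friday) across a range of doses, and tumour growth was followed over the treatment course. Plasma AUC0-24 was also determined, along with AUC0-48 for the 3qw schedule.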
# Rattus norvegicus [25] = species: Rattus norvegicus; experiment: Toxicity in rat assessed as changes in testes parameters; assay type: organism-based, Testis; conditions: in vivo
# [26] = AUC (0 to 24 hrs) in human SJSA1 cells xenografted rat assessed as mouse survival at 20 mg/kg, po qd; assay type: ADME, organism-based, SJSA-1; design: time < 24 hr, dose 20 mg/kg, route oral; conditions: in vivo; procedure, shortened: as §1
# Rattus norvegicus [27] = experiment: Toxicity in human SJSA1 cells xenografted rat assessed as mouse survival at 30 mg/kg, po qd; assay type: organism-based, SJSA-1; conditions: in vivo; procedure, shortened: as §3
# [28] = AUC (0 to 48 hrs) in human SJSA1 cells xenografted rat assessed as mouse survival at 70 mg/kg, po dosed 3 times per week; assay type: ADME, organism-based, SJSA-1; design: time < 48 hr, dose 70 mg/kg, route oral; conditions: in vivo; procedure, shortened: as §1
# [29] = Inhibition of cell proliferation of human SJSA1 cells expressing p53; conditions: SJSA-1
# Rattus norvegicus [30] = experiment: Toxicity in human SJSA1 cells xenografted rat assessed as change in body weight at 30 mg/kg, po qd (reference value: 1.9 to 6.8%); assay type: organism-based, SJSA-1; conditions: in vivo
# Rattus norvegicus [31] = experiment: AUC in Sprague-Dawley rat at 3 mg/kg, po; assay type: ADME, organism-based; conditions: in vivo; procedure, shortened: as §2
# [32] = molecular target: T1, Apoptosis regulator Bcl-2; experiment: Inhibition of Bcl2 (unknown origin) assessed as inhibition of Bcl2-Bak interaction by TR-FRET assay
# Rattus norvegicus [33] = experiment: In-vivo inhibition of MDM2/p53 interaction in human SJSA1 cells xenografted rat assessed as increase in MDM2 mRNA level at 30 mg/kg, po measured within 72 hrs post dose by qRT-PCR method; assay type: functional, organism-based; conditions: SJSA-1; procedure, shortened: as §4
# Cynomolgus monkey = experiment: AUC in cynomolgus monkey at 0.3 mg/kg, po; assay type: ADME, organism-based, Macaca fascicularis; conditions: in vivo
# Rattus norvegicus [34] = experiment: Toxicity in human SJSA1 cells xenografted rat assessed as mouse survival at 10 mg/kg, po qd; assay type: organism-based, SJSA-1; conditions: in vivo; procedure, shortened: as §3
# Rattus norvegicus [35] = species: Rattus norvegicus; experiment: Toxicity in male rat assessed as changes in adrenal gland parameters; assay type: organism-based; conditions: in vivo
# [36] = Terminal half life in OF1 mouse at 1 mg/kg, iv; assay type: ADME, organism-based; conditions: in vivo, read-out: beta t1/2 (converted)
# Rattus norvegicus [37] = experiment: Volume of distribution at steady state in Sprague-Dawley rat at 1 mg/kg, iv; assay type: ADME, organism-based; conditions: in vivo
# [38] = AUC (0 to 24 hrs) in human SJSA1 cells xenografted rat assessed as mouse survival at 70 mg/kg, po dosed 3 times per week; assay type: ADME, organism-based, SJSA-1; design: time < 24 hr, dose 70 mg/kg, route oral; conditions: in vivo; procedure, shortened: as §1
# T1 sequence (P10415 whole entry): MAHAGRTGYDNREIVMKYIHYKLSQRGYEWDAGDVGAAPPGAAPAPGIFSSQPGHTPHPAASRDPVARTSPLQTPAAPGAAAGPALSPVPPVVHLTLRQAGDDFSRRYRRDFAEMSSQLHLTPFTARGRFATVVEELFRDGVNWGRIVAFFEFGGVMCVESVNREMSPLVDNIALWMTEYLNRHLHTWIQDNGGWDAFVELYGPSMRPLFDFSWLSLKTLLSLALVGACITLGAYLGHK
# Sequence of E3 ubiquitin-protein ligase Mdm2 (Mus musculus, UniProt P23804) (P23804 whole entry): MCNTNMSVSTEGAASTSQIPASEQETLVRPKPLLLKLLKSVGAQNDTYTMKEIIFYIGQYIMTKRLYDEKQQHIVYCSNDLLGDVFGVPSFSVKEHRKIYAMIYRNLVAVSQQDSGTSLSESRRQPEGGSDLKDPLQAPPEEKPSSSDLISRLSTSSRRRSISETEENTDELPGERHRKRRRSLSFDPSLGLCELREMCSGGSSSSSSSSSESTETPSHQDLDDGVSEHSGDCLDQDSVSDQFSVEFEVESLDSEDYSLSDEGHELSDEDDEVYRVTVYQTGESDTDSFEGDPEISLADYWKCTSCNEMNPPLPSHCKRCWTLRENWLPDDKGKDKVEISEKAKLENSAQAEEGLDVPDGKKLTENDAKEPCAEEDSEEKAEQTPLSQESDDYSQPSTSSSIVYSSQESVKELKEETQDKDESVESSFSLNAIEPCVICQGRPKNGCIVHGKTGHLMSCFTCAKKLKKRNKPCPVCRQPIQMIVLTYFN
# Sequence of Induced myeloid leukemia cell differentiation protein Mcl-1 (Q07820 whole entry): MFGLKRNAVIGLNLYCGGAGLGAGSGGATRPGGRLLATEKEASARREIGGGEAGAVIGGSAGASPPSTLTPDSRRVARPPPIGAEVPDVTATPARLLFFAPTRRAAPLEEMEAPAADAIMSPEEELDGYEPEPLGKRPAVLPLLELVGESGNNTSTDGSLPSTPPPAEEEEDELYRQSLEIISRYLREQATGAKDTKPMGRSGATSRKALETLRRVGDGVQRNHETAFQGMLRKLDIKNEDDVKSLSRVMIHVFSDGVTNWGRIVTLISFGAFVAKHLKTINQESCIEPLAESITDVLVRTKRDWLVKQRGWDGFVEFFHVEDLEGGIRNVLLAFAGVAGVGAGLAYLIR
# Sequence of E3 ubiquitin-protein ligase Mdm2 (Canis lupus familiaris, UniProt P56950) (P56950 whole entry): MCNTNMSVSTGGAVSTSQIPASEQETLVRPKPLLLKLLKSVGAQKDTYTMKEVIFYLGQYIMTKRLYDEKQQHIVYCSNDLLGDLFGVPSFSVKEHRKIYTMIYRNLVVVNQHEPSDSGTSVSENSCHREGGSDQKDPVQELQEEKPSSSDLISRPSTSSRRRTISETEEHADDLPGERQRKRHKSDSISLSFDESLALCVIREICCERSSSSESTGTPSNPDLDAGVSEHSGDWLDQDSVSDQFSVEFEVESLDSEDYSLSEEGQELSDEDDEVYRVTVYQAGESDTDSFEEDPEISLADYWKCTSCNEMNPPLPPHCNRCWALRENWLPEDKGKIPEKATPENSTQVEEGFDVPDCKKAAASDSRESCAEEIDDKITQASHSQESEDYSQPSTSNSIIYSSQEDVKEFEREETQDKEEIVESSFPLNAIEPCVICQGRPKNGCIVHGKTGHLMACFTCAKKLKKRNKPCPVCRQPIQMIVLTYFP
compound,measurement,setting,value
COc1cc2c(cc1OC(C)C)[C@H](c1ccc(Cl)cc1)N(c1ccc(N(C)C[C@H]3CC[C@H](N4CCN(C)C(=O)C4)CC3)cc1)C(=O)C2 [CGM-097],Activity,Rattus norvegicus [1],Non-toxic
same,AUC at 24 h,[2],34 µM·h
same,AUC at 24 h,[3],421 µM·h
same,IC50,[4],> 50000 nM
same,AUC,Mus musculus,3.337 µM·h
same,beta t1/2,Rattus norvegicus [5],12.1 h
same,fraction unbound,[6],< 0.01
same,Activity,Rattus norvegicus [7],Non-toxic
same,Activity,Rattus norvegicus [8],1.8%
same,Activity,Rattus norvegicus [9],Non-toxic
same,inhibition,Rattus norvegicus [10],Active
same,Ki,[11],20.5 nM
same,Activity,Rattus norvegicus [12],7%
same,Activity,Rattus norvegicus [13],2.8%
same,microsomal CLint,[14],26.6 µL/min/mg
same,IC50,[15],20500 nM
same,Tmax,[16],1.3 h
same,IC50,[17],> 50000 nM
same,Activity,Rattus norvegicus [18],4.5%
same,AUC at 48 h,[19],381 µM·h
same,Activity,Rattus norvegicus [20],Non-toxic
same,Activity,Rattus norvegicus [21],Non-toxic
same,Vd,[22],4.2 L/kg
same,half-life,[23],8.3 h
same,Ki,[24],65.9 nM
same,growth inhibition (GI),SJSA-1,Dose-dependent effect
same,Activity,Rattus norvegicus [25],Toxic
same,AUC at 24 h,[26],163 µM·h
same,Activity,Rattus norvegicus [27],Non-toxic
same,AUC at 48 h,[28],1040 µM·h
same,IC50,[29],353 nM
same,Activity,Rattus norvegicus [30],4.5%
same,AUC,Rattus norvegicus [31],2.779 µM·h
same,IC50,[32],> 50000 nM
same,inhibition,Rattus norvegicus [33],Active
same,AUC,Cynomolgus monkey,3.73 µM·h
same,Activity,Rattus norvegicus [34],Non-toxic
same,Activity,Rattus norvegicus [35],Toxic
same,half-life,[36],6.4 h
same,Vdss,Rattus norvegicus [37],6.4 L/kg
same,AUC at 24 h,[38],616 µM·h
